Data set [1] is described as follows: Effective concentration against HIV-I RTMDR1 in MT-4 cells. Format: functional, cell-based, human immunodeficiency virus type i. The conditions noted are these: mt4. The gist of the method: (§1)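 MT4 cells (6 × 10⁵ cells/mL) were infected with diluted HIV-1 RTMDR1/MT2 stock (RT mutations L74V, M41L, V106A, T215Y) at MOI 0.001 TCID₅₀/cell. Compounds were added at various concentrations in RPMI 1640 with 10% FBS, then incubated at 37 °C in humidified CO₂. Medium containing compound was replenished on day 2. p24 in day-4 supernatants was measured by ELISA.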

Data set [2] in a line: Inhibitory concentration against HIV-I RTMDR1 in MT-4 cells. The conditions noted are these: mt4. Format: functional, cell-based, Human immunodeficiency virus 1.
For data set [3], the system named is Human immunodeficiency virus 3. In words: Inhibitory concentration against HIV IIIB replication in H9 lymphocytes. Format: functional, organism-based, human immunodeficiency virus type IIIB. The following applies: Human immunodeficiency virus 1.
The test system of data set [4] is Human immunodeficiency virus 1. The data set can be described thus: Effective concentration against HIV IIIB replication in H9 lymphocytes.
A short description of data set [5]: Therapeutic index was determined. The following applies: for selectivity ratio: read-out: TI.
A short description of data set [6]: Effective concentration against HIV-I RTMDR1 in MT-4 cells; NS=No suppression at 10 ug/ml. Format: functional, cell-based, human immunodeficiency virus type i. The conditions noted are these: mt4. In outline:
as §1

The structures appear in SMILES notation. Where “and” joins values, the source holds several entries; their conditions need not be identical. Equal entries are not always repeated.

The term EC50 denotes the concentration that produces a half-maximal response. A high value points to a need for much substance. Broadly, the IC50 is the point on the concentration scale where inhibition reaches its midpoint. Read a high IC50 as lower potency. For `Cc1oc2c3c(ccc2c(=O)c1C)OC(C)(C)[C@H](OC(=O)C12CCC(C)(C(=O)O1)C2(C)C)[C@@H]3OC(=O)C12CCC(C)(C(=O)O1)C2(C)C` (some centres not stated), the EC50 in data set [1] is 0.31 µM; in data set [4] it was 0.007 µM. Moreover, the half-inhibitory concentration (IC50) in data set [2] was 4.72 µM; in data set [3], 11.3 µM.

With `CCOCc1cc(=O)c2ccc3c(c2o1)[C@@H](OC(=O)C12CCC(C)(C(=O)O1)C2(C)C)[C@@H](OC(=O)C12CCC(C)(C(=O)O1)C2(C)C)C(C)(C)O3` (some centres not stated), the EC50 in data set [1] was 0.37 µM; in data set [4], 0.1 µM. Moreover, the IC50 was above 12.5 µM in data set [2] and 15.1 µM in data set [3]. This compound also had a TI in data set [5] of 151. For the same compound, in data set [5], the selectivity ratio was above 34.

Consider `CCc1cc(=O)c2ccc3c(c2o1)[C@@H](OC(=O)C12CCC(C)(C(=O)O1)C2(C)C)[C@@H](OC(=O)C(C)C)C(C)(C)O3` (some centres not stated), for which the EC50 in data set [1] is 0.28 µM; in data set [4], 0.25 µM. Moreover, the IC50 was above 18.5 µM in data set [2] and above 46.3 µM in data set [3]. Moreover, in data set [5], the TI is 182 and > 66.7.

Take `CCOCc1cc(=O)c2ccc3c(c2o1)[C@@H](OC(=O)C12CCC(C)(C(=O)O1)C2(C)C)[C@@H](OC(=O)C(C)C)C(C)(C)O3` (some centres not stated): the figures for the EC50 in data set [1] and in data set [4] were 1.09 µM and 0.62 µM, respectively. For the same compound, the IC50 in data set [2] was above 17.5 µM; in data set [3], above 43.9 µM.

For `CCCc1cc(=O)c2ccc3c(c2o1)[C@@H](OC(=O)C12CCC(C)(C(=O)O1)C2(C)C)[C@@H](OC(=O)C12CCC(C)(C(=O)O1)C2(C)C)C(C)(C)O3` (some centres not stated), the figures for the EC50 in data set [1] and in data set [4] were 0.14 µM and 0.02 µM, respectively. The figures for the IC50 in data set [2] and in data set [3] were 37.6 µM and above 37.6 µM, respectively.

Consider `CC1(C)Oc2ccc3c(=O)ccoc3c2[C@@H](OC(=O)C23CCC(C)(C(=O)O2)C3(C)C)[C@H]1OC(=O)C12CCC(C)(C(=O)O1)C2(C)C` (some centres not stated), for which the EC50 result was “No suppression” in data set [6] and 0.0013 µM in data set [4]. The selectivity ratio in data set [5] came to 11100. Moreover, in data set [3], the midpoint of inhibition, the IC50, lay at 14.2 µM.

For the compound `CC1(C)Oc2ccc3c(=O)c(-c4ccccc4)coc3c2[C@@H](OC(=O)C23CCC(C)(C(=O)O2)C3(C)C)[C@H]1OC(=O)C12CCC(C)(C(=O)O1)C2(C)C` (some centres not stated), the EC50 entry in data set [6] is “No suppression”; in data set [4], 1.54 µM. Also, the selectivity ratio in data set [5] was found to be 23.3. This compound also registered an IC50 in data set [3] above 35.8 µM.

On to `CCc1cc(=O)c2ccc3c(c2o1)[C@@H](OC(=O)C12CCC(C)(C(=O)O1)C2(C)C)[C@@H](OC(=O)C12CCC(C)(C(=O)O1)C2(C)C)C(C)(C)O3` (some centres not stated), for which the figures for the EC50 in data set [1] and in data set [4] were 0.06 µM and 0.00032 µM, respectively. Besides, the IC50 turned out to be 43.1 µM in data set [2] and 37.2 µM in data set [3].

For the compound `CC(=O)O[C@@H]1[C@H](OC(=O)C23CCC(C)(C(=O)O2)C3(C)C)c2c(ccc3c(=O)cc(C)oc23)OC1(C)C` (some centres not stated), the results for the concentration giving a half-maximal response (EC50) in data set [1] and in data set [4] were 2.2 µM and 2.29 µM, respectively. Besides, the figures for the IC50 in data set [2] and in data set [3] were above 40.2 µM and above 50 µM, respectively. Further, in data set [5], the TI is 18.2. The selectivity ratio in data set [5] is 21.9.

For `Cc1cc(=O)c2ccc3c(c2o1)[C@@H](OC(=O)C12CCC(C)(C(=O)O1)C2(C)C)[C@@H](OC(=O)C(C)C)C(C)(C)O3` (some centres not stated), the figures for the EC50 in data set [1] and in data set [4] were 0.3 µM and 0.88 µM, respectively. The IC50 was determined as 17.1 µM in data set [2] and 40.7 µM in data set [3]. The TI in data set [5] stood at 56.3. In data set [5], the selectivity ratio came out at 46.

Consider `CC(=O)O[C@@H]1[C@H](OC(=O)C23CCC(C)(C(=O)O2)C3(C)C)c2c(ccc3c(=O)cc(-c4ccccc4)oc23)OC1(C)C` (some centres not stated), for which the EC50 is 4.46 µM in data set [1] and 2.24 µM in data set [4]. Besides, the 50% inhibitory concentration (IC50) in data set [2] is 6.25 µM; in data set [3] it was above 44.6 µM.

For the compound `Cc1cc(=O)c2ccc3c(c2o1)[C@@H](OC(=O)C12CCC(C)(C(=O)O1)C2(C)C)[C@@H](OC(=O)CC(C)C)C(C)(C)O3` (some centres not stated), the results for the concentration for a half-maximal effect (EC50) in data set [1] and in data set [4] were 0.59 µM and 0.0057 µM, respectively. Besides, the IC50 in data set [2] is 13 µM; in data set [3], above 32.2 µM.

Regarding `CC1(C)Oc2ccc3ccc(=O)oc3c2[C@@H](OC(=O)C23CCC(C)(C(=O)O2)C3(C)C)[C@H]1OC(=O)C12CCC(C)(C(=O)O1)C2(C)C` (some centres not stated), the EC50 turned out to be 12.1 µM in data set [1] and 0.04 µM in data set [4]. Besides, the IC50 in data set [2] and in data set [3] was above 16.1 µM throughout.

Consider `CCc1cc(=O)c2cc(C(C)(C)C)c3c(c2o1)[C@@H](OC(=O)C12CCC(C)(C(=O)O1)C2(C)C)[C@@H](OC(=O)C12CCC(C)(C(=O)O1)C2(C)C)C(C)(C)O3` (some centres not stated), for which the EC50 in data set [1] was 7.36 µM; in data set [4] it was 1.62 µM. For the same compound, the IC50 was above 14.2 µM in data set [2] and 35.4 µM in data set [3].

As to `CC(C)c1cc(=O)c2ccc3c(c2o1)[C@@H](OC(=O)C12CCC(C)(C(=O)O1)C2(C)C)[C@@H](OC(=O)C12CCC(C)(C(=O)O1)C2(C)C)C(C)(C)O3` (some centres not stated), the figures for the EC50 in data set [1] and in data set [4] were 0.14 µM and 0.07 µM, respectively. In addition, the IC50 was above 15 µM in data set [2] and 33.4 µM in data set [3]. In data set [5], this compound came in with a TI of 483. In data set [5], the selectivity ratio is above 111.

With `Cc1cn([C@H]2C[C@H](N=[N+]=[N-])[C@@H](CO)O2)c(=O)[nH]c1=O` [ZIDOVUDINE], the EC50 in data set [1] came out at 0.1 µM; in data set [4] it was 0.04 µM. For the same compound, the IC50 in data set [2] was above 37.5 µM; in data set [3] it was 1870 µM.

`Cc1cc(=O)oc2c3c(ccc12)OC(C)(C)[C@H](OC(=O)C12CCC(C)(C(=O)O1)C2(C)C)[C@@H]3OC(=O)C12CCC(C)(C(=O)O1)C2(C)C` (some centres not stated): the EC50 was 9.43 µM in data set [1] and 0.0059 µM in data set [4]. In addition, the results for the IC50 in data set [2] and in data set [3] were above 15.7 µM and above 39.3 µM, respectively.

In the case of `CC(C)C(=O)O[C@@H]1[C@H](OC(=O)C23CCC(C)(C(=O)O2)C3(C)C)c2c(ccc3c(=O)cc(-c4ccccc4)oc23)OC1(C)C` (some centres not stated), the values for the EC50 entry in data set [6] and in data set [4] were “No suppression” and 1.68 µM, respectively. Further, in data set [5], the selectivity ratio was 25.3. This compound also yielded an IC50 in data set [3] above 42.5 µM.

In the case of `Cc1coc2c3c(ccc2c1=O)OC(C)(C)[C@H](OC(=O)C12CCC(C)(C(=O)O1)C2(C)C)[C@@H]3OC(=O)C12CCC(C)(C(=O)O1)C2(C)C` (some centres not stated), the results for the EC50 in data set [1] and in data set [4] were 1.28 µM and 0.00099 µM, respectively. The results for the half-maximal inhibitory concentration (IC50) in data set [2] and in data set [3] were 3.14 µM and 14.7 µM, respectively.

In the case of `Cc1cc(=O)c2ccc3c(c2o1)[C@@H](OC(=O)C12CCC(C)(C(=O)O1)C2(C)C)[C@@H](OC(=O)C12CCC(C)(C(=O)O1)C2(C)C)C(C)(C)O3` (some centres not stated), the EC50 in data set [1] is 0.19 µM; in data set [4], 0.0031 µM. Moreover, the 50% inhibitory concentration (IC50) in data set [2] turned out to be 11.8 µM; in data set [3] it was 27.3 µM. Further, in data set [5], the TI is listed as 8600. Besides, the selectivity ratio in data set [5] was 62.5.

For `CC1(C)Oc2ccc3c(=O)cc(-c4ccccc4)oc3c2[C@@H](OC(=O)C23CCC(C)(C(=O)O2)C3(C)C)[C@H]1OC(=O)C12CCC(C)(C(=O)O1)C2(C)C` (some centres not stated), the EC50 is 0.17 µM in data set [1] and 0.12 µM in data set [4]. The IC50 in data set [2] was 12.2 µM; in data set [3], above 35.8 µM. Moreover, the TI in data set [5] was determined as 71. For the same compound, in data set [5], the selectivity ratio is above 277.
